High-throughput results as filed in PubChem BioAssay.
T cruzi growth-1 – inhibitors of T. cruzi proliferation; AID 624255; T. cruzi beta-gal in NIH3T3, GalScreen luminescence, 90 h; inhibition, % at 8.34 µM; 77,000 tested, 5.9% active;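 active means mean inhibition above about 93%, with at least 55% of replicates each passing it, limit read from the data, passing the limit was not always enough; inconclusive means only one of those two conditions holds; inactive means neither condition holds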
IDH1 R132H inh – inhibitors of human IDH1 R132H; 70,000 tested, 0.18% active; IDH1 R132H reductase, diaphorase/resazurin fluorescence, 60 min; AID 624101; inhibition, % at 10 µM; O75874; in the data active means inhibition above about 34%; inconclusive means no clear call, values can overlap the other calls; inactive means below about 11%
Pf Dd2 growth – inhibitors of Plasmodium falciparum Dd2 growth; P. falciparum Dd2 growth, SYBR Green, 72 h; active compounds read low; AID 1159554; 94,000 tested, 2.3% active; activity change, % at 10 µM; in the data active means activity change below about -80%; inconclusive means no clear call, values can overlap the other calls
KDM4C inh – blocks human GASC-1 (KDM4C) demethylase activity | GST-KDM4C 2-372, H3K9me3 peptide, LANCE TR-FRET | inhibition, % at 12.5 µM | Q9H3R0 | 96,000 tested, 0.15% active;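 active means mean replicate inhibition above about 25%, with at least 55% of replicates also reaching it, limit read from the data, passing the limit was not always enough; inconclusive means only one of those two conditions met; inactive means neither condition met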
Target sequence (Q9H3R0 2-372 limits assumed): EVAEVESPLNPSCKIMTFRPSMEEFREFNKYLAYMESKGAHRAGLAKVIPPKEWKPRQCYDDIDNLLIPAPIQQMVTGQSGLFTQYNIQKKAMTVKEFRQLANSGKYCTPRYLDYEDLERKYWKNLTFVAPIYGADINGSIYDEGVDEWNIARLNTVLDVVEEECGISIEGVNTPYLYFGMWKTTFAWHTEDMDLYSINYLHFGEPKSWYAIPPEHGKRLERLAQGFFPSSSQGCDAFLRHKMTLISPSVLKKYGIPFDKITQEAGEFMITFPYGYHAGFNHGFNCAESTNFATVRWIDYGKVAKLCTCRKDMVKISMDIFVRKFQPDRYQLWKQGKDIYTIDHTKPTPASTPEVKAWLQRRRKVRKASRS
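System: N-terminal GST-fused human GASC-1 (KDM4C) fragment, residues 2-372 / Amount: 10 nM GST-KDM4C in enzyme reaction / Also added: H3K9me3 peptide with Fe(II)/2OG / Times: 30 min demethylation and 1 h detection at room temperature / Signal: LANCE TR-FRET / Read-out basis: Fall in 671/618 emission ratio as inhibition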
T cruzi growth-2 – Trypanosoma cruzi proliferation inhibition | 5,600 tested, 72% active | AID 651739 | T. cruzi beta-gal in NIH3T3, GalScreen luminescence, 90 h | inhibition, % at 8.35 µM | shares compounds with T cruzi growth-1;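 active means mean replicate inhibition above about 95% and at least 55% of replicates individually reaching it, limit read from the data; inconclusive means only one of the two criteria is met; inactive means neither criterion is met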
T cruzi growth-3 – inhibitors of T. cruzi proliferation; shares compounds with T cruzi growth-1; T. cruzi beta-gal in NIH3T3, GalScreen luminescence, 90 h; inhibition, % at 2.09 µM; 5,600 tested, 21% active;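 active means mean inhibition above about 95%, with at least 55% of replicates also reaching it, limit read from the data; inconclusive means meets just one of the two conditions; inactive means meets neither condition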
3T3 cytotox – kills mouse NIH/3T3 fibroblasts; shares compounds with T cruzi growth-1; NIH/3T3 viability, CellTiter-Glo ATP luminescence, 90 h; 5,600 tested, 14% active; cytotoxicity (signal decrease), % at 8.35 µM;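 active means mean signal decrease across replicates above about 35% based on untreated-well scatter, with enough replicates individually passing, limit read from the data; inconclusive means no rule stated though some were filed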
3T3 cytotox 2 – NIH/3T3 (mouse) viability loss | shares compounds with T cruzi growth-1 | NIH/3T3 viability, CellTiter-Glo ATP luminescence, 90 h | inhibition, % at 24.9 µM | 5,600 tested, 56% active;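 active means mean loss of cell viability signal at or above a set limit, and enough replicates individually reaching it; inconclusive means meets only the mean limit or only the replicate share; inactive means meets neither condition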
Numbers stand for hits; . = inactive; ? = inconclusive; / = not tested or not shown. Only some compounds are listed: those with a hit (about 5.8% of all), similar ones and a draw of the others.

SMILES	T cruzi growth-1	IDH1 R132H inh	Pf Dd2 growth	KDM4C inh	T cruzi growth-2	T cruzi growth-3	3T3 cytotox	3T3 cytotox 2
C[C@@H]1CN([C@H](C)CO)C(=O)c2ccccc2-c2ccccc2CO[C@@H]1CN(C)C(=O)Nc1ccnc(N2CCOCC2)c1	?	.	.	.	.	.	.	.
C[C@@H]1CN([C@@H](C)CO)S(=O)(=O)c2ccc(C#Cc3ccccn3)cc2O[C@@H]1CN(C)Cc1ccccc1	108	.	.	.	109	.	43	.
C[C@@H]1CCCCO[C@H](CN(C)S(=O)(=O)c2ccccc2)[C@H](C)CN([C@@H](C)CO)C(=O)c2cc(NC(=O)Nc3ccc(F)cc3)ccc2O1	105	/	.	.	109	.	.	.
CC(C)CC#Cc1ccc2c(c1)O[C@H](CN(C)CC1CCOCC1)[C@@H](C)CN([C@H](C)CO)S2(=O)=O	.	.	.	.	/	/	/	/
O=C(NCC1CC1)[C@H]1[C@H](CO)[C@H]2Cn3c(ccc(C4=CCCC4)c3=O)[C@H]2N1Cc1ccccc1F	.	/	/	.	/	/	/	/
O=C(C1CCC1)N1CC[C@@H]2[C@@H](CO)Nc3ccc(-c4cccc(F)c4)cc3[C@@H]21	.	/	.	.	/	/	/	/
CC(=O)N(C)C[C@H]1Oc2ncc(-c3cccc(F)c3)cc2C(=O)N([C@H](C)CO)C[C@H]1C	.	.	.	.	/	/	/	/
C[C@H](CO)N1C[C@H](C)[C@H](CN(C)C)Oc2cc(C#CC3CCCCC3)ccc2S1(=O)=O	98	.	.	.	106	.	48	103
CO[C@@H]1CN(C)C(=O)c2cc(NC(=O)c3nc4ccccc4s3)ccc2OC[C@H](C)N(Cc2ccncc2)C[C@@H]1C	99.0	.	/	.	.	.	.	61.1
C[C@H]1CN([C@@H](C)CO)C(=O)c2c(c3ccccc3n2C)-c2ccccc2CO[C@@H]1CN(C)S(=O)(=O)c1cccc(F)c1	102	/	-88	.	108	.	.	27
COc1cccc(CN2CCCCN3[C@@H](CO)[C@@H](c4ccc(C#Cc5cccnc5)cc4)[C@@H]3C2)c1	118	/	.	.	104	?	.	104
O=C(c1ccncc1)N1CCCCN2[C@H](CO)[C@H](c3ccc(-c4ccccc4)cc3)[C@@H]2C1	119	/	.	.	.	.	.	.
C[C@H](CO)N1C[C@H](C)[C@H](CN(C)C(=O)Cc2ccncc2)Oc2cc(C#CC3CCCC3)ccc2S1(=O)=O	116.3	/	.	.	108.7	.	.	33.3
O=C(C[C@@H]1C[C@H]2c3cc(NC(=O)Nc4ccccc4)ccc3O[C@H]2[C@H](CO)O1)NCc1cccc(F)c1	104	.	.	.	.	.	.	.
COc1ccc(S(=O)(=O)N(C)C[C@H]2OCCCC[C@@H](C)Oc3ccc(NC(=O)Nc4ccccc4)cc3C(=O)N([C@@H](C)CO)C[C@@H]2C)cc1	100	/	.	.	112	.	.	?
O=C(C[C@H]1C[C@H]2c3cc(NC(=O)NC4CCCC4)ccc3O[C@H]2[C@H](CO)O1)NCc1ccccc1	.	.	.	.	/	/	/	/
Cc1ccc(S(=O)(=O)N(C)C[C@H]2OCCCC[C@@H](C)Oc3ccc(NS(=O)(=O)c4ccccc4)cc3C(=O)N([C@H](C)CO)C[C@H]2C)cc1	?	/	-83	.	101	.	.	.
C[C@H]1CN([C@@H](C)CO)S(=O)(=O)c2ccc(C#Cc3ccccc3F)cc2O[C@H]1CN(C)C(=O)Cc1ccccc1	125	.	.	.	109	.	.	103
C[C@H]1CCCCO[C@@H](CN(C)Cc2ccc(C(=O)O)cc2)[C@@H](C)CN([C@@H](C)CO)C(=O)c2cc(NC(=O)Nc3cccc4ccccc34)ccc2O1	.	.	.	.	/	/	/	/
COc1cccc(S(=O)(=O)N(C)C[C@@H]2Oc3cc(C#CCC(C)C)ccc3S(=O)(=O)N([C@@H](C)CO)C[C@H]2C)c1	96	.	?	.	103	108	43	78
O=C(Nc1ccccc1F)N[C@@H]1CC[C@@H](CCNS(=O)(=O)c2ccc(F)cc2)O[C@@H]1CO	/	.	/	.	/	/	/	/
CCCN(C)C[C@@H]1Oc2cc(/C=C/c3ccccc3)ccc2S(=O)(=O)N([C@@H](C)CO)C[C@@H]1C	/	.	.	.	/	/	/	/
C[C@H]1CN([C@@H](C)CO)C(=O)Cc2cc(NC(=O)Nc3ccccc3)ccc2O[C@@H]1CN(C)Cc1ccc(C(=O)Nc2ccccc2N)cc1	/	/	/	.	/	/	/	/
CCC(=O)NC[C@@H]1[C@H](c2ccc(-c3cccc(F)c3)cc2)[C@H](CO)N1C(=O)CC	?	/	.	.	.	.	.	.
CO[C@@H]1CN(C)C(=O)c2ccc(NC(=O)c3nc4ccccc4s3)cc2OC[C@H](C)N(Cc2cccnc2)C[C@H]1C	.	/	.	.	/	/	/	/
SMILES	T cruzi growth-1	IDH1 R132H inh	Pf Dd2 growth	KDM4C inh	T cruzi growth-2	T cruzi growth-3	3T3 cytotox	3T3 cytotox 2
C[C@@H]1CN([C@@H](C)CO)C(=O)Cc2cc(NC(=O)Cc3ccccc3)ccc2O[C@H]1CN(C)Cc1ccc(C(=O)Nc2ccccc2N)cc1	/	.	.	.	/	/	/	/
COc1ccc(NC(=O)Nc2cccc3c2O[C@H](CN(C)S(=O)(=O)c2ccc(OC)cc2)[C@H](C)CN([C@@H](C)CO)C3=O)cc1	.	.	.	.	/	/	/	/
CO[C@H]1CN(C)C(=O)c2ccc(NC(=O)c3ccccc3)cc2OC[C@@H](C)N(C)C[C@@H]1C	.	.	/	.	/	/	/	/
CCC(=O)N1CCCCN2[C@H](CO)[C@H](c3ccc(-c4cccc(C(=O)N(C)C)c4)cc3)[C@H]2C1	101	/	.	.	.	.	.	.
Cc1noc(C)c1NC(=O)N[C@H]1CC[C@H](CC(=O)Nc2ccc(-c3ccccc3)cc2)O[C@H]1CO	.	.	.	.	/	/	/	/
C[C@H]1CCCCO[C@H](CN(C)S(=O)(=O)c2ccc(F)cc2)[C@@H](C)CN([C@@H](C)CO)C(=O)c2cc(NC(=O)Nc3ccc(F)cc3)ccc2O1	107	/	.	.	105	108	.	.
C[C@H]1CN([C@@H](C)CO)C(=O)Cc2cc(NC(=O)CCCN(C)C)ccc2O[C@@H]1CN(C)C(=O)Nc1ccc2c(c1)OCO2	?	.	.	.	.	.	.	.
C[C@H]1CN([C@@H](C)CO)S(=O)(=O)c2ccc(C#CC3CCCC3)cc2O[C@@H]1CN(C)C	100	.	.	.	105	.	.	104
CO[C@H]1CN(C)C(=O)c2ccc(NC(=O)C3CCCCC3)cc2OC[C@H](C)N(C(=O)c2ccccc2)C[C@H]1C	.	.	.	.	/	/	/	/
OC[C@@H]1[C@@H](c2ccc(C#Cc3cccnc3)cc2)[C@H]2CN(Cc3ccccc3F)CCCCN12	104	/	.	.	107	.	.	102
C[C@@H]1CCCCO[C@@H](CN(C)S(=O)(=O)c2cccs2)[C@@H](C)CN([C@H](C)CO)C(=O)c2cc(NS(=O)(=O)c3ccc(Cl)cc3)ccc2O1	?	.	.	.	106	.	.	38
C[C@@H]1CN([C@@H](C)CO)C(=O)c2cc(C#CC3CCCCC3)cnc2O[C@@H]1CN(C)C(=O)NC1CCCC1	100	.	.	.	107	.	.	100
C[C@@H]1CCCCO[C@@H](CN(C)C(=O)Nc2cccc3ccccc23)[C@H](C)CN([C@H](C)CO)C(=O)c2cc(NS(=O)(=O)c3cccs3)ccc2O1	105	/	.	.	105	106	.	.
